Results gathered from unrelated publications.
Protocols differ between the studies behind these lines.
Cell line: HCT-116
Read-out: cell growth or viability

COc1cc(CNC(=O)CCCC/C=C/C(C)C)ccc1O  inhibition (SRB; 10 µM): 0%
COc1cc2c(OC)nc3c4cc5c(cc4cc(O)c3c2cc1OC)OCO5  GI50 (MTT; 72 h): 5.7 µM
COc1ccc(C(=O)/C=C/c2cccc3ccccc23)cc1S(N)(=O)=O  GI50 (SRB; 48 h): 1.3 µM
COc1ccc(NC(=O)c2c(Nc3ccccc3)sc(C#N)c2NC(=O)CNc2ccc(OC)c(OC)c2)cc1  viability (SRB; 0.1 µM; 48 h): 76%
Cc1cc(C)n(C(=S)[S][Au][PH](CCCCCC[PH]([Au][S]C(=S)n2nc(C)cc2C)(c2ccccc2)c2ccccc2)(c2ccccc2)c2ccccc2)n1  GI50: 0.38 µM
COc1ccc2cc(/C=N/n3c(C)nc4ccc(Br)cc4c3=O)ccc2c1  viability (LDH; 200 µg/mL; 24 h): 57%
COc1ccc(C(=O)/C=C/c2ccccc2Br)cc1S(N)(=O)=O  GI50 (SRB; 48 h): 1.5 µM
COc1cc(/C=N/n2c(C)nc3ccc(C)cc3c2=O)ccc1OCc1ccccc1  viability (LDH; 200 µg/mL; 24 h): 74.5%
COc1ccccc1/C=C/C(=O)c1ccc(OC)c(S(N)(=O)=O)c1  inhibition (SRB; 10 µM): 95%
COc1cc2c(OC)nc3c4cc5c(cc4cc(OCCCN4CCC(N6CCCCC6)CC4)c3c2cc1OC)OCO5  GI50 (MTT; 72 h): 5.7 µM
COc1cccc(Oc2ccccc2NC(=O)CNC(=O)c2cccc3ccccc23)c1  GI50 (SRB; 48 h): 0.0955 µM
COc1ccc(NC(=O)c2c(Nc3ccccc3)sc(C#N)c2NC(=O)CNc2ccc(Cl)cc2)cc1  viability (SRB; 0.1 µM; 48 h): 72%
COc1cc2c(OC)nc3c4cc5c(cc4cc(OCCCN(C)C)c3c2cc1OC)OCO5  GI50 (MTT; 72 h): 15 µM
CNC(=O)c1cc(Oc2ccc(NC(=O)Nc3ccc(Cl)c(C(F)(F)F)c3)cc2)ccn1  viability (SRB; 1 µM; 48 h): 46.6%
Cc1c(OCC(F)(F)F)ccnc1COc1ccc(NC(=O)Nc2cccc(C(F)(F)F)c2)cc1  IC50 (MTT; 72 h): 5.43 µM
COc1ccc(C(=O)/C=C/c2cccc(Cl)c2)cc1S(N)(=O)=O  GI50 (SRB; 48 h): 1.2 µM
COc1ccc(NC(=O)c2c(Nc3ccccc3)sc(C#N)c2NC(=O)CNc2ccc(O)cc2)cc1  viability (SRB; 10 nM; 48 h): 93.1%
COc1cc(NCC(=O)Nn2c(C)nc3ccc(Cl)cc3c2=O)cc(OC)c1OC  viability (LDH; 200 µg/mL; 24 h): 54.5%
COc1ccc(NCC(=O)Nc2c(C#N)sc(Nc3ccccc3)c2C(=O)Nc2ccc(OC)cc2)cc1  viability (SRB; 1 µM; 48 h): 70.2%
Cc1nc2ccc(Cl)cc2c(=O)n1NC(=O)CCl  viability (LDH; 200 µg/mL; 24 h): 89%
COc1ccc(C(=O)/C=C/c2ccc(Cl)c(Cl)c2)cc1S(N)(=O)=O  inhibition (SRB; 10 µM): 196%
COc1ccc(NC(=O)c2c(Nc3ccccc3)sc(C(=O)NN=Cc3cc(OC)c(OC)c(OC)c3)c2NC(C)=O)cc1  viability (SRB; 0.1 µM; 48 h): 86.1%
COc1ccc(C(=O)/C=C/c2cccc(Br)c2)cc1S(N)(=O)=O  inhibition (SRB; 10 µM): 199%
CCN(CC)CCCOc1cc2cc3c(cc2c2nc(OC)c4cc(OC)c(OC)cc4c12)OCO3  GI50 (MTT; 72 h): 13 µM
COc1ccc(NC(=O)c2c(Nc3ccccc3)sc(C(=O)NN=Cc3ccc(Cl)cc3)c2NC(C)=O)cc1  viability (SRB; 10 nM; 48 h): 95.1%
COc1ccc(C(=O)/C=C/c2ccc3ccccc3c2)cc1S(N)(=O)=O  GI50 (SRB; 48 h): 1.9 µM
COc1ccc(NC(=O)c2c(Nc3ccccc3)sc(C(=O)NN=Cc3ccc(OC)c(O)c3)c2NC(C)=O)cc1  viability (SRB; 10 nM; 48 h): 83.7%
COc1ccc(C(=O)/C=C/c2ccc3c(c2)OCCO3)cc1S(N)(=O)=O  inhibition (SRB; 10 µM): 57%
